Assay results: ChEMBL document CHEMBL1961794, “Regulation of circadian behaviour and metabolism by synthetic REV-ERB agonists” (Nature, 2012)
Calls of active or inactive are those of the source. The rule behind the calls is not given here.

Key:
[1] = target: Thyroid hormone receptor alpha (Homo sapiens) (UniProt P10827); assay: Effect on THRA(NR1A1) dependent reporter activity in HEK293 cells at 20 uM; type: cell-based
Method in brief: (§1)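 Cotransfection assay in HEK293 cells with Gal4 DNA-binding domain–nuclear receptor fusions, covering a panel of all 48 human nuclear receptors. Compounds were tested at 20 μM, with reporter luciferase as the read-out. Mean ± s.e.m., n=3.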

[2] = target: Nuclear receptor subfamily 0 group B member 2 (Homo sapiens) (UniProt Q15466); assay: Effect on SHP(NR0B2) dependent reporter activity in HEK293 cells at 20 uM; type: cell-based; method in brief: as §1
Nuclear receptor subfamily 0 group B member 2 (Homo sapiens), sequence (Q15466 whole entry): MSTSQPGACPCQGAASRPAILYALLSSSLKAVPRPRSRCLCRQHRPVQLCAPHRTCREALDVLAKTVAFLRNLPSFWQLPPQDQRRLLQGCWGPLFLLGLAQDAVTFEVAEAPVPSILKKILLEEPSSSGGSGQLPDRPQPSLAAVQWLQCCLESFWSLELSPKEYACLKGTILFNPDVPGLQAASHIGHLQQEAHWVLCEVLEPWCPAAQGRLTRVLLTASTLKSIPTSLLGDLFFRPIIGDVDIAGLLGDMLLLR

[3] = target: Peroxisome proliferator-activated receptor gamma (Homo sapiens) (UniProt P37231); assay: Effect on PPARG(NR1C3) dependent reporter activity in HEK293 cells at 20 uM; type: cell-based
Method in brief: (§2)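 Specificity panel covering all 48 human nuclear receptors. HEK293 cells cotransfected with Gal4 DNA-binding domain–nuclear receptor fusions and a luciferase reporter. Compound tested at a single 20 μM concentration. Mean ± s.e.m., n=3.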

[4] = target: Vitamin D3 receptor (Homo sapiens) (UniProt P11473); assay: Effect on VDR(NR1I1) dependent reporter activity in HEK293 cells at 20 uM; type: cell-based; method in brief: as §1
[5] = target: Nuclear receptor subfamily 2 group C member 2 (Homo sapiens) (UniProt P49116); assay: Effect on TR4(NR2C2) dependent reporter activity in HEK293 cells at 20 uM; type: cell-based; method in brief: as §1
[6] = target: Nuclear receptor subfamily 2 group E member 1 (Homo sapiens) (UniProt Q9Y466); assay: Effect on TLX(NR2E1) dependent reporter activity in HEK293 cells at 20 uM; type: cell-based; method in brief: as §1
Nuclear receptor subfamily 2 group E member 1 (Homo sapiens), sequence (Q9Y466 whole entry): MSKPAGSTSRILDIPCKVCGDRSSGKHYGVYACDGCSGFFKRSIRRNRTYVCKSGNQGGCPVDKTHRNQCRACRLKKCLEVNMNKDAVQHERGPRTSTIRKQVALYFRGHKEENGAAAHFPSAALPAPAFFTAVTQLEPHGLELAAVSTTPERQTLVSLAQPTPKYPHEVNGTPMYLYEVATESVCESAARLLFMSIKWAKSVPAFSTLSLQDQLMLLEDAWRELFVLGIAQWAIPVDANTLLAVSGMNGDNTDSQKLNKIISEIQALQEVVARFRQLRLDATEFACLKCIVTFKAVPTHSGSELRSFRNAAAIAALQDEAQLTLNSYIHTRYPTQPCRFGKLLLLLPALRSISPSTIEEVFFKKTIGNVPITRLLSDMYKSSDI

[7] = target: Nuclear receptor subfamily 5 group A member 2 (Homo sapiens) (UniProt O00482); assay: Effect on CPF(NR5A2) dependent reporter activity in HEK293 cells at 20 uM; type: cell-based; method in brief: as §2
Nuclear receptor subfamily 5 group A member 2 (Homo sapiens), sequence (O00482 whole entry): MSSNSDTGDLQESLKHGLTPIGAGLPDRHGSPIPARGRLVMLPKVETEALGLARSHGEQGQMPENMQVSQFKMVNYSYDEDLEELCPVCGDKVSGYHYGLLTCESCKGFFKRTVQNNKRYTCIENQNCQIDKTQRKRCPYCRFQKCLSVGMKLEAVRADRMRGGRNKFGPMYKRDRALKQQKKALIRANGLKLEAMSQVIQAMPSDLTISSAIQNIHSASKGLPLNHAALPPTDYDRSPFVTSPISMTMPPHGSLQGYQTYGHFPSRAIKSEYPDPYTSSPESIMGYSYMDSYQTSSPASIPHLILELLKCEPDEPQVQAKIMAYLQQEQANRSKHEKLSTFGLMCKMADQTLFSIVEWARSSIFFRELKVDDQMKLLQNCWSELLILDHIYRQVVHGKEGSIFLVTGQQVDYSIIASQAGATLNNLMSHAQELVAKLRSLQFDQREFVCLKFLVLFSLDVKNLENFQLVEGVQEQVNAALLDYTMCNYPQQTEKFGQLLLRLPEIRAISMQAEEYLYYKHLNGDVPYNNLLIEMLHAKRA

[8] = Plasma concentration after 2 hours at 100mg/kg ip dose (10mg/ml solution in 15% Cremophor); type: ADME, organism-based; conditions: mouse, read-out: Conc_plasma
Method in brief: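 Single 100 mg/kg i.p. dose given to mice as a 10 mg/ml solution in 15% Cremophor. Plasma drug concentration (μM) was measured at 2 and 8 h post-injection. Mean ± s.e.m., n=3.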

[9] = target: Estrogen-related receptor gamma (Homo sapiens) (UniProt P62508); assay: Effect on ERR3(NR3B3) dependent reporter activity in HEK293 cells at 20 uM; type: cell-based; method in brief: as §2
Estrogen-related receptor gamma (Homo sapiens), sequence (P62508 whole entry): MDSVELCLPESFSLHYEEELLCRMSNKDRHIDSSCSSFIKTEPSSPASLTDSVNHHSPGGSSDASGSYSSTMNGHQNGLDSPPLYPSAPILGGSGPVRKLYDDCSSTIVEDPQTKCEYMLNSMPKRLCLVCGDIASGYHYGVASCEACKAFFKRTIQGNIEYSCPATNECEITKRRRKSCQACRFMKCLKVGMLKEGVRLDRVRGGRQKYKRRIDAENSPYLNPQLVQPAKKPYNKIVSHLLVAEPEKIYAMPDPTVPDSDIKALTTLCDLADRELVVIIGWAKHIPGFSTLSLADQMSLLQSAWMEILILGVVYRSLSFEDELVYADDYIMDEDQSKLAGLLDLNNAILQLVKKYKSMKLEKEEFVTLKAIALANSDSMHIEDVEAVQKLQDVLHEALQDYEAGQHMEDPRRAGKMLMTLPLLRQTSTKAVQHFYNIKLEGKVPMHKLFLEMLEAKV

[10] = target: Steroid hormone receptor ERR2 (Homo sapiens) (UniProt O95718); assay: Effect on ERR2(NR3B2) dependent reporter activity in HEK293 cells at 20 uM; type: cell-based; method in brief: as §2
[11] = target: Nuclear receptor subfamily 2 group F member 6 (Homo sapiens) (UniProt P10588); assay: Effect on EAR2(NR2F6) dependent reporter activity in HEK293 cells at 20 uM; type: cell-based; method in brief: as §2
Nuclear receptor subfamily 2 group F member 6 (Homo sapiens), sequence (P10588 whole entry): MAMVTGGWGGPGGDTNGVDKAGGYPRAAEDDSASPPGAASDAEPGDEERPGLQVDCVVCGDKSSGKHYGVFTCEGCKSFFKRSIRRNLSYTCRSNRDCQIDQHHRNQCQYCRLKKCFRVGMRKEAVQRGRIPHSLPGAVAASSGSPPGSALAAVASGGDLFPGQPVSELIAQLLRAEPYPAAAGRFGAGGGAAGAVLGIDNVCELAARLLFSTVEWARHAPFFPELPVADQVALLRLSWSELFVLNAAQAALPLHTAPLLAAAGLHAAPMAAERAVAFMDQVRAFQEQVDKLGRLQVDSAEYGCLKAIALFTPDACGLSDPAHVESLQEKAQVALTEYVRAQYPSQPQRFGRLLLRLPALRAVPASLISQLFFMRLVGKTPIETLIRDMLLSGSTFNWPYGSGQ

[12] = target: Nuclear receptor subfamily 1 group I member 2 (Homo sapiens, UniProt O75469); assay: Effect on PXR(NR1I2) dependent reporter activity in HEK293 cells at 20 uM; type: cell-based; conditions: hek293, 20 µM; method in brief: as §2
Nuclear receptor subfamily 1 group I member 2, sequence (O75469 whole entry): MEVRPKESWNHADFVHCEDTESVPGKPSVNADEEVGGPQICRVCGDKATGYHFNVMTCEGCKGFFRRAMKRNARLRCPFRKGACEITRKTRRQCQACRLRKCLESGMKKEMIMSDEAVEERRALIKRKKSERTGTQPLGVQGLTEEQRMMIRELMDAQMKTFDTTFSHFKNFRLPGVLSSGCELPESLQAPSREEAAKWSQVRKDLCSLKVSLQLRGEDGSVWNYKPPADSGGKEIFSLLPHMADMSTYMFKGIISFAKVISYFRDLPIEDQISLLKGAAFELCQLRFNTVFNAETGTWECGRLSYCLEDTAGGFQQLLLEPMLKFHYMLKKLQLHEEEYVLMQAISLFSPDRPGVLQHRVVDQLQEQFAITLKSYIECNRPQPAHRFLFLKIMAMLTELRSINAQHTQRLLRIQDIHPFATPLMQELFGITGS

[13] = target: Nuclear receptor ROR-gamma (Homo sapiens) (UniProt P51449); assay: Effect on RORG(NR1F3) dependent reporter activity in HEK293 cells at 20 uM; type: cell-based; method in brief: as §2
Nuclear receptor ROR-gamma (Homo sapiens), sequence (P51449 whole entry): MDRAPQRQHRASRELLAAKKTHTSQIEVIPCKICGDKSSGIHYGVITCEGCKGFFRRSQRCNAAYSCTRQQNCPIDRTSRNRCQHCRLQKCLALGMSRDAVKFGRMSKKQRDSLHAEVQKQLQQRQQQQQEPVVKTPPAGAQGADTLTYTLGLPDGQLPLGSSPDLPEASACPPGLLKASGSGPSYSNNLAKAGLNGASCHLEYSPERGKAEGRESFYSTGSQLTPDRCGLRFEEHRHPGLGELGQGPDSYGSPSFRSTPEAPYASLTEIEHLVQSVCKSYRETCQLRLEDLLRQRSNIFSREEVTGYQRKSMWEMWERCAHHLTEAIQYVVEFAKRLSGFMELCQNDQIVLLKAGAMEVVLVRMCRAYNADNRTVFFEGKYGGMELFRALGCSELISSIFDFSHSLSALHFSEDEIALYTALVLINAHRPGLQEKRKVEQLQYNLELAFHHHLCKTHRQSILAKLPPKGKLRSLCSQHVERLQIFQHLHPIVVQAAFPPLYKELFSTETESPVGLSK

[14] = target: Hepatocyte nuclear factor 4-alpha (Homo sapiens) (UniProt P41235); assay: Effect on HNF4A(NR2A1) dependent reporter activity in HEK293 cells at 20 uM; type: cell-based; method in brief: as §2
Hepatocyte nuclear factor 4-alpha (Homo sapiens), sequence (P41235 whole entry): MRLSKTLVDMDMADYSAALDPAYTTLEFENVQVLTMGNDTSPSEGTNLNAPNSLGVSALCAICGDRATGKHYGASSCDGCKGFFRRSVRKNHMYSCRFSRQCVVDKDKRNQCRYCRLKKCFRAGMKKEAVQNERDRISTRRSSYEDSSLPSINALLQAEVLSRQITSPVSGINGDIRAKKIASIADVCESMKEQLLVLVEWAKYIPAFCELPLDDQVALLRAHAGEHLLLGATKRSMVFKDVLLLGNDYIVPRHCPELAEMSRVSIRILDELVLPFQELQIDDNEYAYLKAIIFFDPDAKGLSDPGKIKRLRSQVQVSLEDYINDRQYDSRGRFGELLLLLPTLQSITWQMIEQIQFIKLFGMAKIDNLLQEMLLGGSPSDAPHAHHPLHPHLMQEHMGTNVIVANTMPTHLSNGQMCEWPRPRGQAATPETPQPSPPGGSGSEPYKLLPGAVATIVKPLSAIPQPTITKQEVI

[15] = target: Retinoic acid receptor RXR-alpha (Homo sapiens) (UniProt P19793); assay: Effect on RXRA(NR2B1) dependent reporter activity in HEK293 cells at 20 uM; type: cell-based; method in brief: as §2
Mus musculus [16] = assay: Decreased expression of REV-ERB responsive gene Serpine1 in mouse liver after 6 days at 100 mg/kg; type: functional, organism-based; set-up: dose 100 mg/kg
[17] = target: Hepatocyte nuclear factor 4-gamma (Homo sapiens) (UniProt Q14541); assay: Effect on HNF4G(NR2A2) dependent reporter activity in HEK293 cells at 20 uM; type: cell-based; method in brief: as §2
Mus musculus [18] = assay: Change in plasma leptin in diet-induced obese mice over 30 days at 100 mg/kg ip; type: functional, organism-based; set-up: dose 100 mg/kg; conditions: C57BL/6
[19] = target: Retinoic acid receptor beta (Homo sapiens) (UniProt P10826); assay: Effect on RARB(NR1B2) dependent reporter activity in HEK293 cells at 20 uM; type: cell-based; method in brief: as §2
[20] = target: Retinoic acid receptor gamma (Homo sapiens) (UniProt P13631); assay: Effect on RARG(NR1B3) dependent reporter activity in HEK293 cells at 20 uM; type: cell-based; method in brief: as §2
[21] = target: Steroid hormone receptor ERR1 (Homo sapiens) (UniProt P11474); assay: Effect on ERR1(NR3B1) dependent reporter activity in HEK293 cells at 20 uM; type: cell-based; method in brief: as §2
Steroid hormone receptor ERR1 (Homo sapiens), sequence (P11474 whole entry): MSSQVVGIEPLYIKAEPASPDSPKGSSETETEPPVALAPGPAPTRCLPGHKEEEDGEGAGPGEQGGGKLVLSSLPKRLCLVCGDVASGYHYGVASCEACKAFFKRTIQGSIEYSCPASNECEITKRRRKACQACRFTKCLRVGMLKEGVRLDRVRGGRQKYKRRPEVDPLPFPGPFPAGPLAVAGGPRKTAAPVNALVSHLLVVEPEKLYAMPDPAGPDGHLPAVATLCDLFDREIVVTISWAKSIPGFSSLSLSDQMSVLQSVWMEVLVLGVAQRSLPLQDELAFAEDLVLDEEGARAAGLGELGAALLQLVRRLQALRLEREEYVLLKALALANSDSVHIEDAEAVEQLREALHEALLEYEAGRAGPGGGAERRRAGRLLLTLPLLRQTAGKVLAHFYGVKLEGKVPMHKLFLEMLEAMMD

[22] = target: Nuclear receptor subfamily 1 group I member 3 (Homo sapiens, UniProt Q14994); assay: Effect on CAR(NR1I3) dependent reporter activity in HEK293 cells at 20 uM; type: cell-based; conditions: hek293, 20 µM; method in brief: as §2
[23] = target: Nuclear receptor subfamily 1 group D member 2 (Homo sapiens, UniProt Q14995); assay: Increased REV-ERB-beta LBD dependent repressor activity in HEK293 cell reporter assay; type: cell-based
Nuclear receptor subfamily 1 group D member 2, sequence (Q14995 whole entry, the tested form may be a part): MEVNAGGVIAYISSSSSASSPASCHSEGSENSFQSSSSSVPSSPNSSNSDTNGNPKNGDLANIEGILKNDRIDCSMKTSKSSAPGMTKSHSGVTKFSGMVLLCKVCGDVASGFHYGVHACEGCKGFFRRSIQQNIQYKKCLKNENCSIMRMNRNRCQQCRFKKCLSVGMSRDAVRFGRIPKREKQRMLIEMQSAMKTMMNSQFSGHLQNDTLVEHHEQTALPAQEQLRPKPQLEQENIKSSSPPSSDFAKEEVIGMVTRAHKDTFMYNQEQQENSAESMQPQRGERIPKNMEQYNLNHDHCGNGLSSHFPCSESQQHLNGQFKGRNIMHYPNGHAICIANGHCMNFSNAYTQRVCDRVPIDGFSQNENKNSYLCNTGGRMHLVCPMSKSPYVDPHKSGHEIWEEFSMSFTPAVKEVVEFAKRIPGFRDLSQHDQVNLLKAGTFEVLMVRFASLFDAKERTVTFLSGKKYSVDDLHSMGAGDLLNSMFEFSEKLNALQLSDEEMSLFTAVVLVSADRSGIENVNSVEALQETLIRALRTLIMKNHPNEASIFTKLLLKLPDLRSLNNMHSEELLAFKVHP

[24] = target: Estrogen receptor beta (Homo sapiens) (UniProt Q92731); assay: Effect on ESR2(NR3A2) dependent reporter activity in HEK293 cells at 20 uM; type: cell-based; method in brief: as §2
[25] = Plasma concentration after 8 hours at 10mg/kg ip dose (10mg/ml suspension in 10%DMSO/10%Tween80); type: ADME, organism-based; conditions: mouse, read-out: Conc_plasma
Method in brief: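 Mice received a single 10 mg/kg i.p. dose as a 10 mg/ml suspension in DMSO/Tween80/water (10/10/80). Plasma was sampled at 1, 2, 4 and 8 h post-injection and drug concentration reported in μM. Mean ± s.e.m., n=3.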

[26] = target: Oxysterols receptor LXR-alpha (Homo sapiens) (UniProt Q13133); assay: Effect on LXRA(NR1H3) dependent reporter activity in HEK293 cells at 20 uM; type: cell-based; method in brief: as §2
Mus musculus [27] = assay: Decreased expression of REV-ERB responsive gene Cyp7a1 in mouse liver after 6 days at 100 mg/kg; type: functional, organism-based; set-up: dose 100 mg/kg

Thyroid hormone receptor alpha (Homo sapiens), sequence (P10827 whole entry, the tested form may be a part): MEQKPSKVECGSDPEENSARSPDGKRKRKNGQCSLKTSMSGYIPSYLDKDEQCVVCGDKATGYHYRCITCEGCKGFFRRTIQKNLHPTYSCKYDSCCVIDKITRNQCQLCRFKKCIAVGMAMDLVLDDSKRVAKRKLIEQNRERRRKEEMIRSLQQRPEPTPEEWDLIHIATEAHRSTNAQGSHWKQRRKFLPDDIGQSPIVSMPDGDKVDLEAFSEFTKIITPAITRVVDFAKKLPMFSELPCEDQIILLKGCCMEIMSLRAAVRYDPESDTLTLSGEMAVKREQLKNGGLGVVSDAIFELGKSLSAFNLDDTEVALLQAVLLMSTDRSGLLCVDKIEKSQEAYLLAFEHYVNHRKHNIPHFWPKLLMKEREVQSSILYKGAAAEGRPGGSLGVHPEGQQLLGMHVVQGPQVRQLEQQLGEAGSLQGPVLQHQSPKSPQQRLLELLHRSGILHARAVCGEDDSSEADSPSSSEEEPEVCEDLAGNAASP

CCOC(=O)N1CCC(CN(Cc2ccc(Cl)cc2)Cc2ccc([N+](=O)[O-])s2)C1 (stereo not drawn) [SR9009]
inhibition [1]: inactive | inhibition [2]: inactive | inhibition [3]: inactive | inhibition [4]: inactive | inhibition [5]: inactive | inhibition [6]: inactive | inhibition [7]: inactive | concentration at 2 h [8]: 22.9 µM | inhibition [9]: inactive | inhibition [10]: inactive | inhibition [11]: inactive | Inhibition [12]: Not Active | inhibition [13]: inactive | inhibition [14]: inactive | inhibition [15]: inactive | Reduced_Serpine1_gene_exp (Mus musculus [16]): Active | inhibition [17]: inactive | Plasma leptin (Mus musculus [18]): -80% | inhibition [19]: inactive | inhibition [20]: inactive | inhibition [21]: inactive | Inhibition [22]: Not Active | IC50 [23]: 800 nM (agonist) | inhibition [24]: inactive | concentration at 8 h [25]: 0.13 µM | inhibition [26]: inactive | Reduced_Cyp7a1_gene_exp (Mus musculus [27]): Active

CCCCCNC(=O)N1CCC(CN(Cc2ccc(Cl)cc2)Cc2ccc([N+](=O)[O-])s2)C1 (stereo not drawn) [SR9011]
inhibition [1]: inactive | inhibition [2]: inactive | inhibition [3]: inactive | inhibition [4]: inactive | inhibition [5]: inactive | inhibition [6]: inactive | inhibition [7]: inactive | concentration at 2 h [8]: 15.3 µM | inhibition [9]: inactive | inhibition [10]: inactive | inhibition [11]: inactive | Inhibition [12]: Not Active | inhibition [13]: inactive | inhibition [14]: inactive | inhibition [15]: inactive | Reduced_Serpine1_gene_exp (Mus musculus [16]): Active | inhibition [17]: inactive | inhibition [19]: inactive | inhibition [20]: inactive | inhibition [21]: inactive | Inhibition [22]: Not Active | IC50 [23]: 560 nM (agonist) | inhibition [24]: inactive | concentration at 8 h [25]: 0.01 µM | inhibition [26]: inactive | Reduced_Cyp7a1_gene_exp (Mus musculus [27]): Active
